Only some compounds are listed: those with a hit (about 2.2% of all), similar ones and a draw of the others.
mABHD4 FP – inhibitors of mouse ABHD4 | 0.54% of 370,000 active | inhibition, % at 8.92 µM | purified mABHD4, FP-Rh probe fluorescence polarization | Q8VD66 | AID 720543;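 active = inhibition exceeding the mean over every tested compound plus 3 SD, cut at about 30% in these data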;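 note: 0% = plate median of compound wells and 100% = S159A mutant with DMSO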
Target sequence (Q8VD66 whole entry, looked up): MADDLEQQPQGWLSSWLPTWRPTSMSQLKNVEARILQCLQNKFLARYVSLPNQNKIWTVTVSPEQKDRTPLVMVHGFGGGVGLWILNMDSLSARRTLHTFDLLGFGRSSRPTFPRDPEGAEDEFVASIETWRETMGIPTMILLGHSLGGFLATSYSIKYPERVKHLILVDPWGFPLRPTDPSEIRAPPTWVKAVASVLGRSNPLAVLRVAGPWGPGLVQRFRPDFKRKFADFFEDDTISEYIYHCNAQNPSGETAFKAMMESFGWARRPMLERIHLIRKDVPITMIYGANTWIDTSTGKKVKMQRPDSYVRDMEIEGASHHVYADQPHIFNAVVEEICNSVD
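Test system: mABHD4 protein; Read-out basis: % inhibition; Incubation: 45 min + 60 min at 25 °C; Repeats: single replicate; Technique: fluorescence polarization with parallel and perpendicular emission, 525/598 nm; Compound: 8.92 µM, single dose; Benchmarks: full inhibition S159A mutant plus DMSO, zero as sample-well median.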
SIAE inh – inhibitors of human sialic acid acetylesterase SIAE. Q9HAT2. AID 1053197. SIAE FP-Rh probe binding, fluorescence polarization. 0.69% of 370,000 active. inhibition, % at 9.66 µM;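 active = inhibition above a cutoff: mean of compounds within the control limits plus 3 SD of those, cut at about 17% in these data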;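 note: 0% = plate median of compound wells and 100% = probe without SIAE protein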
HTRA1 inhibitor – blocks human HTRA1 serine peptidase; Q92743; recombinant HTRA1, FP-rhodamine activity-based probe, fluorescence polarization; inhibition, % at 5.96 µM; 0.5% of 340,000 active; in the data active = inhibition above about 36%;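 note: 0% = enzyme with DMSO and 100% = wells lacking enzyme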
TDP2 inh – blocks human TDP2 phosphodiesterase activity; recombinant TDP2, T5PNP hydrolysis, p-nitrophenol absorbance 415 nm; 0.34% of 370,000 active; inhibition, % at 12.8 µM;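 active = inhibition above the mean of all tested compounds plus 3 SD, set per campaign, cut at about 25% in these data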;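 note: 0% = DMSO with enzyme and 100% = buffer with substrate but no TDP2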
Target sequence (O95551 whole entry, looked up): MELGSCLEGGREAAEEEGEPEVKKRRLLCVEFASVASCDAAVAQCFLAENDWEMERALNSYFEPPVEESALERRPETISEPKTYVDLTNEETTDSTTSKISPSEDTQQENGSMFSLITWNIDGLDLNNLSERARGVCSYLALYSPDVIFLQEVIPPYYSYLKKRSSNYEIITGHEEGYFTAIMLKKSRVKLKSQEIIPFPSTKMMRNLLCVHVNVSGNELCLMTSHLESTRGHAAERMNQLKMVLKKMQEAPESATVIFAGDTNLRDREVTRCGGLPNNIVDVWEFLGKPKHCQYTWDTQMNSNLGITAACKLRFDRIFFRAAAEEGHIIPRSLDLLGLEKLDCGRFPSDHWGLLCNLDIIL
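Material: recombinant human TDP2; quantity: TDP2 enzyme at 120 nM final; medium: Tris-HCl pH 7.5 with MgCl2; compound: single concentration, 12.8 µM nominal, with 1% DMSO; incubation: 2 h enzyme incubation at 37 °C; signal: epi absorbance; measure: percent inhibition; benchmarks: high control without enzyme, low control DMSO plus TDP2; repeats: singlicate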
TCR-CD3 inh – inhibitors of human TCR-CD3 interaction | TAMRA-labeled TCR probe fluorescence, biochemical | inhibition, % at 9.4 µM | 0.37% of 360,000 active | AID 651800;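 note: recombinant mutant TCR 2C K166C tagged with TAMRA read by polarization; 0% = receptor in buffer alone and 100% = receptor with positive control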
LEDGF integ inh – blocks HIV-1 LEDGF/p75-dependent DNA integration. TR-FRET IN-LEDGF/p75 DNA integration, Eu/Cy5. 0.64% of 370,000 active. inhibition, % at 3.7 µM;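 active = inhibition above the screen-wide mean plus 3 SD, cut at about 13% in these data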;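 note: signal is the Cy5 over europium emission ratio at 671 and 618 nm; 0% = plate median of compound wells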
HTRA1 inh conf – confirmation of human HTRA1 inhibitors | shares compounds with HTRA1 inhibitor | recombinant HTRA1, FP-rhodamine activity-based probe, fluorescence polarization | inhibition, % at 5.96 µM | 66% of 1,600 active | AID 540248;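 active = mean inhibition over three repeats above a set limit taken from the earlier primary screen, cut at about 37% in these data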;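 note: 0% = HTRA1 with DMSO and 100% = wells lacking HTRA1; inhibitors block probe binding so polarization drops and inhibition rises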
BSA TAMRA ctr – BSA probe counter-screen for TCR-CD3 inhibitors; shares compounds with TCR-CD3 inh; TAMRA-labeled BSA probe fluorescence counterscreen; 10% of 1,200 active; inhibition, % at 9.4 µM; in the data active = inhibition above about 23%;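 note: 0% = buffer low control and 100% = reference high control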
TCR-CD3 inh conf – TCR-CD3 interaction inhibition, confirmation; shares compounds with TCR-CD3 inh; TAMRA-labeled TCR probe fluorescence binding assay; inhibition, % at 9.4 µM; 48% of 1,200 active; AID 652036
ABHD4 confirm – ABHD4 (mouse) inhibition, FP confirmation; shares compounds with mABHD4 FP; 55% of 1,800 active; inhibition, % at 8.92 µM; purified mABHD4, FP-Rh probe fluorescence polarization;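 active = mean inhibition across replicates above the hit cutoff set in the primary screen, cut at about 30% in these data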;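 note: 0% = wild-type ABHD4 with DMSO and 100% = catalytically dead S159A mutant with DMSO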
TDP2 confirm – confirmation of human TDP2 inhibitors; shares compounds with TDP2 inh; recombinant human TDP2, absorbance read-out; inhibition, % at 12.8 µM; 22% of 1,100 active; AID 743263; in the data active = inhibition above about 25%;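 note: 0% = vehicle with enzyme and 100% = no enzyme buffer only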
* hit, by the source's call; · = not tested or not shown. Cut-off read from the data, not from the text of the source, unless noted: active = inhibition above about 19%; inactive = the rest.

SMILES | mABHD4 FP | SIAE inh | HTRA1 inhibitor | TDP2 inh | TCR-CD3 inh | LEDGF integ inh | HTRA1 inh conf | ABHD4 confirm | others
O=C(CSc1nnnn1-c1ccc(F)cc1)c1ccc(O)c(O)c1 | 29.9* | 4.5 | 41.4* | -11.5 | 5.8 | -7.3 | 53.1* | 14.6
CCOc1ccc2noc3c2c1C(=O)c1ccccc1-3 | 58.1* | 17.2* | 48.7* | 38.6* | 11.0 | 12.2 | 30.9 | 19.2 | TDP2 confirm=33.7*
Nc1nc(N)c2cc(Sc3ccc(Cl)cc3)ccc2n1 | 20.9 | 7.0 | -12.4 | -17.9 | -1.4 | -2.5 | · | ·
O=[N+]([O-])c1ccc2c([N+](=O)[O-])ccc3c2c1CC3 | 40.1* | 16.5 | 53.6* | -5.5 | 9.1 | -0.6 | 38.4* | 90.5*
CCOC(=O)c1c(C)[nH]c(C(=O)OCC(=O)NC2(C#N)CCCCC2)c1C | 0.1 | 3.8 | -8.1 | 1.3 | 4.8 | -0.8 | · | ·
COc1ccc(S(=O)(=O)NCc2ccc3c(c2)cc(C)n3C)cc1 | 46.8* | 18.2* | 40.2* | -4.2 | 35.0* | 7.5 | 0.3 | 15.3 | BSA TAMRA ctr=24.7*;TCR-CD3 inh conf=27.7*
O=C(C=Cc1ccco1)N1CCOCC1 | -1.2 | 14.2 | -2.2 | -1.4 | -3.5 | 0.8 | · | ·
N#CC1=C2N=C(N)c3c(sc4c3CCCCC4)N2C2=C(C(=O)CCC2)C1c1ccccc1 (configuration not stated) | 31.7* | 11.4 | 40.2* | -11.6 | 1.6 | 4.1 | 8.8 | -26.0
O=C1C=C(c2c(O)ccc3ccccc23)c2ccccc2C1=O | 52.5* | 8.0 | 46.5* | 18.8 | 3.9 | -1.6 | 47.8* | 55.4*
Nc1ccc2c(c1)C(=O)C(=O)c1ccccc1-2 | 25.0 | 4.6 | 42.0* | 97.6* | -3.9 | -18.9 | 33.6 | · | TDP2 confirm=87.0*
Cc1cccc(N=NC(=S)NNc2cccc(C)c2)c1 | 32.3* | 5.8 | 36.3* | -6.2 | 0.6 | -0.4 | 45.2* | 57.8*
COc1ccccc1NC(=O)N(C)C[C@H]1OCc2cn(nn2)CCCC(=O)N([C@H](C)CO)C[C@@H]1C | 1.1 | 6.0 | · | 8.3 | 2.2 | -2.1 | · | ·
O=C1N=c2ccccc2=C1c1sc(=O)[nH]c1O | 9.2 | -0.1 | · | 10.6 | -3.5 | -2.9 | · | ·
O=C(Nc1ccc2[nH]ncc2c1)C1CCC1 | 3.6 | -4.5 | 3.3 | 11.7 | -0.5 | -3.2 | · | ·
CN1CCN(C(=O)/C(=C/c2cccnc2)NC(=O)c2cccc(Br)c2)CC1 | 3.3 | 0.5 | 0.5 | 11.6 | 3.8 | -3.0 | · | ·
CNc1ccc(Br)cc(C(=O)/C=C/c2cccc(OC)c2)c1=O | 36.8* | 7.8 | 39.5* | 2.3 | 9.7 | 12.3 | -0.9 | 42.8*
O=[N+]([O-])c1ccccc1C1Nc2cccc3cccc(c23)N1 | 52.6* | 5.7 | 51.0* | 2.9 | 8.0 | 0.4 | 19.9 | 54.8*
O=C1c2ccccc2-c2onc3c(N4CCN(CCO)CC4)cc(N4CCN(C(=O)c5ccco5)CC4)c1c23 | 35.1* | 16.2 | 67.0* | 2.1 | 9.9 | -10.3 | 72.1* | 43.4*
Oc1ccccc1C1Nc2cccc3cccc(c23)N1 | 13.8 | 5.2 | 29.7 | 2.2 | 2.2 | 4.4 | · | ·
COc1ccc(CNC(=O)[C@@H](Cc2ccccc2)NC(=O)[C@H]2O[C@@H](n3ccc(=O)[nH]c3=O)[C@H](O)[C@@H]2O)cc1 | 0.5 | -1.8 | · | 0.5 | 9.7 | -6.0 | · | ·
O=C(c1ccco1)N1CCN(CCCCN2C(=O)c3ccccc3C2=O)CC1 | 0.9 | 4.5 | -1.5 | 3.6 | -2.6 | 2.6 | · | ·
COC(=O)c1cc2c(c3c4ccccc4n(S(=O)(=O)c4ccc(OC)cc4)c13)C(=O)N(Cc1ccccc1OC)C2 | 5.0 | -4.2 | · | 3.6 | -1.7 | -0.8 | · | ·
CC(C)[C@H](NC(=O)OCc1ccccc1)C(=O)N[C@@H](Cc1ccccc1)C1(O)CN(C)C(C(=O)NCc2ccccn2)CO1 (some centres not stated) | -4.7 | 0.4 | · | -1.0 | · | -1.2 | · | ·
Cc1cc(C)c(-c2cc(NC(=O)COC(=O)c3ccc(C#N)cc3)n(-c3ccccc3)n2)cc1C | -35.2 | -38.5 | -41.7 | -2.2 | 5.1 | -2.5 | · | ·
C[C@H]1[C@@H](OC(=O)NCc2cccs2)CC[C@@]23CCCN2C(=O)CCC[C@@H]13 | 1.6 | -2.1 | · | 2.4 | · | -1.8 | · | ·
SMILES | mABHD4 FP | SIAE inh | HTRA1 inhibitor | TDP2 inh | TCR-CD3 inh | LEDGF integ inh | HTRA1 inh conf | ABHD4 confirm | others
CN(CCO)c1ccc2c(c1)Oc1ccccc1CN(Cc1cn(Cc3ccc(F)cc3)nn1)S2(=O)=O | -7.3 | 5.1 | · | -1.9 | · | 4.0 | · | ·
CCCCCCn1cc(CN2CC(N(C)CC)CS2(=O)=O)nn1 (configuration not stated) | 5.9 | -1.6 | · | 4.2 | 9.2 | 3.1 | · | ·
O=C(O)CCNc1ccc(NCCC(=O)O)c2c1C(=O)c1ccccc1C2=O | 56.1* | 12.8 | 44.4* | 3.5 | 28.0* | -7.6 | 58.6* | 65.4* | BSA TAMRA ctr=12.7;TCR-CD3 inh conf=41.5*
Oc1ccc(C2C[C@H]3CC[C@@H]2C3)cc1O (some centres not stated) | 30.4* | 7.1 | 50.5* | 0.9 | -0.7 | -6.6 | 75.6* | 18.4
O=c1oc2ccccc2c(O)c1Cc1cc(Cl)c2cccnc2c1O | 32.8* | 11.9 | 51.9* | -14.2 | 0.3 | -3.1 | 53.7* | 26.9
COc1ccc2nc(C)cc(N/N=C/c3ccccc3)c2c1 | · | · | -23.3 | · | · | · | · | ·
COc1ccc(C(=S)N2CCN(c3ccccc3Cl)CC2)cc1OC | 3.7 | -3.0 | -17.7 | 11.8 | 1.4 | -2.6 | · | ·
COc1cc(/C=C2/C(=O)N(c3ccc(C)c(C)c3)N=C2C)cc([N+](=O)[O-])c1O | 22.4 | 9.9 | 11.4 | 19.0 | 0.4 | -2.9 | · | ·
COc1cccc2c1C(=O)c1c(O)c3c(c(O)c1C2=O)C[C@](O)(C(C)=O)C[C@H]3O[C@@H]1C[C@@H](N)[C@@H](O)[C@@H](C)O1 | 68.5* | 56.5* | 67.8* | -3.9 | 163.2* | 2.1 | 72.3* | 60.6* | BSA TAMRA ctr=179.4*;TCR-CD3 inh conf=147.7*
Oc1ccc(/C=N/N(c2ccccc2)c2ccccc2)cc1O | 41.8* | 2.2 | 56.6* | -6.9 | 1.2 | 2.5 | 97.4* | 27.4
NC(=O)NC(=O)C(Nc1ccc(N2CCCCC2)cc1)c1ccccc1 (configuration not stated) | 39.8* | 14.8 | 52.2* | 16.3 | -1.7 | 7.5 | 9.5 | 4.3
